Assay results from ChEMBL document CHEMBL4257510, “Mercaptoacetate thioesters and their hydrolysate mercaptoacetic acids jointly inhibit metallo-β-lactamase L1” (Medchemcomm, 2018).
Active and inactive are the calls of the source. The calls are words filed in the database; no cut-off is given here.

Test system: Escherichia coli
Assay: Potentiation of cefazolin-mediated antibacterial activity against Escherichia coli BL21(DE3) assessed as cefazolin MIC at 16 ug/ml after 16 hrs by broth macrodilution method (reference value: 4 ug/ml)
Type: functional
Conditions: not given
In short: (§1)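 E. coli BL21(DE3) carrying pET26b-L1 was grown overnight in Mueller-Hinton broth at 37 °C, pelleted and resuspended to OD600 0.1. MICs were determined by CLSI broth macrodilution after at least 16 h at 37 °C, taking the lowest concentration with no visible growth. Triplicates in at least two independent experiments; highest MIC reported.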

SMILES	MIC
CSCC[C@H](NC(=O)c1cccc(Br)c1)C(=O)SCC(=O)O	4 µg/mL
O=C(O)CSC(=O)[C@H](Cc1c[nH]c2ccccc12)NC(=O)c1ccc(Br)cc1	4 µg/mL
O=C(O)CSC(=O)[C@H](Cc1c[nH]c2ccccc12)NC(=O)c1ccc(F)cc1	4 µg/mL
CSCC[C@H](NC(=O)c1ccc([N+](=O)[O-])cc1)C(=O)SCC(=O)O	4 µg/mL
O=C(O)CSC(=O)[C@H](Cc1c[nH]c2ccccc12)NC(=O)c1ccc([N+](=O)[O-])cc1	4 µg/mL
O=C(O)CSC(=O)[C@H](Cc1c[nH]c2ccccc12)NC(=O)c1ccc(Cl)cc1	4 µg/mL

Test system: Bacteria
Assay: Binding affinity to bacterial metallo-beta-lactamase L1 expressed in Escherichia coli BL21 (DE3) assessed as change in gibbs free energy by ITC method
Conditions: not given

SMILES	deltaG
CSCC[C@H](NC(=O)c1ccc([N+](=O)[O-])cc1)C(=O)SCC(=O)O	-7.18 kcal/mol

Test system: not listed separately
Assay: Binding affinity to bacterial metallo-beta-lactamase L1 expressed in Escherichia coli BL21 (DE3) by ITC method
Design: species or system Bacteria
Conditions: not given

SMILES	Kd
CSCC[C@H](NC(=O)c1ccc([N+](=O)[O-])cc1)C(=O)SCC(=O)O	5.5 µM

Test system: Bacteria
Assay: Binding affinity to bacterial metallo-beta-lactamase L1 expressed in Escherichia coli BL21 (DE3) assessed as change in entropy by ITC method
Conditions: not given

SMILES	TdeltaS
CSCC[C@H](NC(=O)c1ccc([N+](=O)[O-])cc1)C(=O)SCC(=O)O	-9.6 kcal/mol

Test system: not listed separately
Assay: Inhibition of bacterial metallo-beta-lactamase L1 expressed in Escherichia coli BL21 (DE3) using cefazolin as substrate preincubated for 30 mins followed by substrate addition
Design: species or system Bacteria
Conditions: not given
In short: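 IC50 measured at 25 °C with 50 µM cefazolin and inhibitor varied over 0.01–2 µM, after 30 min enzyme–inhibitor pre-incubation. Compounds were dissolved in DMSO and diluted in 30 mM Tris pH 7.0, with final DMSO below 0.1%.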

SMILES	IC50
CSCC[C@H](NC(=O)c1cccc(Br)c1)C(=O)SCC(=O)O	1.2 µM
O=C(O)CSC(=O)[C@H](Cc1c[nH]c2ccccc12)NC(=O)c1ccc(Br)cc1	0.88 µM
O=C(O)CSC(=O)[C@H](Cc1c[nH]c2ccccc12)NC(=O)c1ccc(F)cc1	0.75 µM
CSCC[C@H](NC(=O)c1ccc([N+](=O)[O-])cc1)C(=O)SCC(=O)O	0.17 µM
O=C(O)CSC(=O)[C@H](Cc1c[nH]c2ccccc12)NC(=O)c1ccc([N+](=O)[O-])cc1	0.37 µM
O=C(O)CSC(=O)[C@H](Cc1c[nH]c2ccccc12)NC(=O)c1ccc(Cl)cc1	0.19 µM

Test system: Bacteria
Assay: Inhibition of bacterial metallo-beta-lactamase L1 expressed in Escherichia coli BL21 (DE3) assessed as decrease in cefazolin MIC at 16 ug/ml after 16 hrs by broth macrodilution method relative to control
Conditions: not given
In short: as §1

SMILES	fold change (FC)
CSCC[C@H](NC(=O)c1cccc(Br)c1)C(=O)SCC(=O)O	2 to 4
O=C(O)CSC(=O)[C@H](Cc1c[nH]c2ccccc12)NC(=O)c1ccc(Br)cc1	2 to 4
O=C(O)CSC(=O)[C@H](Cc1c[nH]c2ccccc12)NC(=O)c1ccc(F)cc1	2 to 4
CSCC[C@H](NC(=O)c1ccc([N+](=O)[O-])cc1)C(=O)SCC(=O)O	2 to 4
O=C(O)CSC(=O)[C@H](Cc1c[nH]c2ccccc12)NC(=O)c1ccc([N+](=O)[O-])cc1	2 to 4
O=C(O)CSC(=O)[C@H](Cc1c[nH]c2ccccc12)NC(=O)c1ccc(Cl)cc1	2 to 4

Test system: Bacteria
Assay: Inhibition of bacterial metallo-beta-lactamase ImiS expressed in Escherichia coli BL21 (DE3) at 20 uM using imipenem as substrate preincubated for 30 mins followed by substrate addition
Conditions: not given

SMILES	inhibition
CSCC[C@H](NC(=O)c1cccc(Br)c1)C(=O)SCC(=O)O	inactive
O=C(O)CSC(=O)[C@H](Cc1c[nH]c2ccccc12)NC(=O)c1ccc(Br)cc1	inactive
O=C(O)CSC(=O)[C@H](Cc1c[nH]c2ccccc12)NC(=O)c1ccc(F)cc1	inactive
CSCC[C@H](NC(=O)c1ccc([N+](=O)[O-])cc1)C(=O)SCC(=O)O	inactive
O=C(O)CSC(=O)[C@H](Cc1c[nH]c2ccccc12)NC(=O)c1ccc([N+](=O)[O-])cc1	inactive
O=C(O)CSC(=O)[C@H](Cc1c[nH]c2ccccc12)NC(=O)c1ccc(Cl)cc1	inactive

Test system: Bacteria
Assay: Binding affinity to bacterial metallo-beta-lactamase L1 expressed in Escherichia coli BL21 (DE3) assessed as change in enthalpy by ITC method
Conditions: not given

SMILES	deltaH
CSCC[C@H](NC(=O)c1ccc([N+](=O)[O-])cc1)C(=O)SCC(=O)O	-16.8 kcal/mol

Test system: not listed separately
Assay: Stability in Tris buffer at pH 6 to 8.5 measured every 2 hrs for 24 hrs by UV-Vis spectroscopic analysis
Type: physicochemical
Conditions: pH 6, 24 h
In short: (§2)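 Thioester in Tris buffer at pH 6.0, 7.0 or 8.5, or at pH 7.0 with increasing L1 concentration. Absorbance at 245 nm was recorded every 2 h over 24 h.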

SMILES	Stability
CSCC[C@H](NC(=O)c1ccc([N+](=O)[O-])cc1)C(=O)SCC(=O)O	Stable
O=C(O)CSC(=O)[C@H](Cc1c[nH]c2ccccc12)NC(=O)c1ccc([N+](=O)[O-])cc1	Stable

Test system: Bacteria
Assay: Inhibition of bacterial metallo-beta-lactamase NDM1 expressed in Escherichia coli BL21 (DE3) at 20 uM using cefazolin as substrate preincubated for 30 mins followed by substrate addition
Conditions: not given

SMILES	inhibition
CSCC[C@H](NC(=O)c1cccc(Br)c1)C(=O)SCC(=O)O	inactive
O=C(O)CSC(=O)[C@H](Cc1c[nH]c2ccccc12)NC(=O)c1ccc(Br)cc1	inactive
O=C(O)CSC(=O)[C@H](Cc1c[nH]c2ccccc12)NC(=O)c1ccc(F)cc1	inactive
CSCC[C@H](NC(=O)c1ccc([N+](=O)[O-])cc1)C(=O)SCC(=O)O	inactive
O=C(O)CSC(=O)[C@H](Cc1c[nH]c2ccccc12)NC(=O)c1ccc([N+](=O)[O-])cc1	inactive
O=C(O)CSC(=O)[C@H](Cc1c[nH]c2ccccc12)NC(=O)c1ccc(Cl)cc1	inactive

Test system: Bacteria
Assay: Inhibition of bacterial metallo-beta-lactamase L1 expressed in Escherichia coli BL21 (DE3) at 20 uM using cefazolin as substrate preincubated for 30 mins followed by substrate addition relative to control
Conditions: not given

SMILES	inhibition
CSCC[C@H](NC(=O)c1cccc(Br)c1)C(=O)SCC(=O)O	90 to 95%
O=C(O)CSC(=O)[C@H](Cc1c[nH]c2ccccc12)NC(=O)c1ccc(Br)cc1	90 to 95%
O=C(O)CSC(=O)[C@H](Cc1c[nH]c2ccccc12)NC(=O)c1ccc(F)cc1	90 to 95%
CSCC[C@H](NC(=O)c1ccc([N+](=O)[O-])cc1)C(=O)SCC(=O)O	90 to 95%
O=C(O)CSC(=O)[C@H](Cc1c[nH]c2ccccc12)NC(=O)c1ccc([N+](=O)[O-])cc1	90 to 95%
O=C(O)CSC(=O)[C@H](Cc1c[nH]c2ccccc12)NC(=O)c1ccc(Cl)cc1	90 to 95%

Test system: Bacteria
Assay: Inhibition of bacterial metallo-beta-lactamase L1 expressed in Escherichia coli BL21 (DE3) assessed as cefazolin MIC at 16 ug/ml after 16 hrs by broth macrodilution method (reference value: 32 ug/ml)
Conditions: not given
In short: as §1

SMILES	MIC
CSCC[C@H](NC(=O)c1cccc(Br)c1)C(=O)SCC(=O)O	16 µg/mL
O=C(O)CSC(=O)[C@H](Cc1c[nH]c2ccccc12)NC(=O)c1ccc(Br)cc1	16 µg/mL
O=C(O)CSC(=O)[C@H](Cc1c[nH]c2ccccc12)NC(=O)c1ccc(F)cc1	16 µg/mL
CSCC[C@H](NC(=O)c1ccc([N+](=O)[O-])cc1)C(=O)SCC(=O)O	8 µg/mL
O=C(O)CSC(=O)[C@H](Cc1c[nH]c2ccccc12)NC(=O)c1ccc([N+](=O)[O-])cc1	8 µg/mL
O=C(O)CSC(=O)[C@H](Cc1c[nH]c2ccccc12)NC(=O)c1ccc(Cl)cc1	8 µg/mL

Test system: L929
Assay: Cytotoxicity against mouse L929 cells up to 200 uM after 48 hrs by CCK8 assay
Type: cell-based
Conditions: l929, 48 h

SMILES	Activity
CSCC[C@H](NC(=O)c1ccc([N+](=O)[O-])cc1)C(=O)SCC(=O)O	Non-Toxic

Test system: not listed separately
Assay: Drug metabolism assessed as bacterial metallo-beta-lactamase L1-mediated hydrolysis measured every 2 hrs for 24 hrs by UV-Vis spectroscopic analysis
Type: ADME
Conditions: bacteria
In short: as §2

SMILES	Drug metabolism
CSCC[C@H](NC(=O)c1ccc([N+](=O)[O-])cc1)C(=O)SCC(=O)O	Metabolite_Detected
O=C(O)CSC(=O)[C@H](Cc1c[nH]c2ccccc12)NC(=O)c1ccc([N+](=O)[O-])cc1	Metabolite_Detected
